Results of several laboratories.
Compare with care: the assays were run in different laboratories.
Cell line: K562
Read-out: cell growth or viability

| SMILES | assay | conditions | IC50 [nM] |
| --- | --- | --- | --- |
| COC(=O)Nc1nc2ccc(Oc3ccc(NC(=O)Nc4cc(C(F)(F)F)ccc4F)cc3)cc2s1 | XTT | 72 h | 81 |
| CCCCc1ccc2[nH]c(NC(=O)OC)nc2c1 | CCK-8 | 72 h | 61.2 |
| N#CCCCC1=CC2C=CC=CC1C2C1CCCCC1=O (centres unmarked) | flow cytometry | – | 31 |
| CC(C)C[C@H](NC(=O)[C@H](Cc1ccccc1)NC(=O)c1cnccn1)B(O)O | ATP luminescence | – | 5.6 |
| Cc1cc(NCCCCCCCNc2cc(C)nc3cc(N)ccc23)c2ccc(N)cc2n1 | XTT | 96 h | 13000 |
| O=C1NCCc2[nH]c(-c3ccncc3)cc21 | – | – | > 10000 |
| CN1c2ccccc2C(=O)N2[C@H](C(=O)Nc3ccc(/C=C/C(=O)NO)cc3)Cc3c([nH]c4ccccc34)[C@@H]12 | – | – | 1000 |
| CCOC(=O)CCC1=CC2C=CC=CC1C2C1CCCCC1=O (centres unmarked) | flow cytometry | – | 21 |
| CC(=O)O[C@H](C)C(=O)CCCCCCC(=O)Nc1ccccc1 | thymidine uptake | – | > 100000 |
| CC(C)[C@H](N)C(=O)N1CCC[C@H]1B(O)O | ATP luminescence | 48 h | > 60000 |
| O=C1CCCCC1C1C2C=CC=CC1C(CCN1C(=O)c3ccccc3C1=O)=C2 (centres unmarked) | flow cytometry | – | 11 |
| Cc1c(O)c(=O)ccn1CCO | MTT | 72 h | ≥ 100000 |
| C[C@@H](O)C(=O)CCCCCCC(=O)Nc1ccccc1 | thymidine uptake | – | 62500 |
| CCCCCC/C=C1\CC2C=CC=CC1C2C1CCCCC1=O (centres unmarked) | flow cytometry | – | 17 |
| N[C@@H](CC(=O)N1CCN(C(c2ccc(F)cc2)c2ccc(F)cc2)CC1)C(=O)N1Cc2ccccc2C1 | ATP luminescence | 48 h | 40800 |
| N#CCCC1=CC2C=CC=CC1C2C1CCCCC1=O (centres unmarked) | flow cytometry | – | 57 |
| CCCON(Cc1ccc(C(=O)NO)cc1)C(=O)Nc1ccc(N(C)C)cc1 | ATP luminescence | 72 h | 7680 |
